From PubChem BioAssay
HTR5A ag ctr – HTR5A agonists in luminescence cell assay, primary screen, counter-screen for OPRM1-OPRD1 heterodimer agonist project, full-deck HTS. 5-hydroxytryptamine receptor 5A (Homo sapiens), P47898. cell-based. activation, % at 9.3 µM. hit rate 0.61% among 340,000. AID 504692, 2011; in the data active means activation mostly above about 9.5%, no sharp cut-off; inactive means mostly below about 7.6%;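 further: 0% = cells with vehicle only and 100% = reference agonist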
DAGLB inh – DAGLB lipase inhibitors, primary screen, biochemical, fluorescence, HTS. Diacylglycerol lipase-beta (Homo sapiens), Q8NCG7. HEK293T DAGLB membrane lysate, EnzChek fluorogenic substrate. inhibition, % at 5.17 µM. hit rate 0.059% among 340,000. AID 504411, 2011; in the data active means inhibition above about 34%;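 further: 0% = enzyme with vehicle and 100% = wells lacking enzyme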
Target sequence (Q8NCG7 whole entry, looked up): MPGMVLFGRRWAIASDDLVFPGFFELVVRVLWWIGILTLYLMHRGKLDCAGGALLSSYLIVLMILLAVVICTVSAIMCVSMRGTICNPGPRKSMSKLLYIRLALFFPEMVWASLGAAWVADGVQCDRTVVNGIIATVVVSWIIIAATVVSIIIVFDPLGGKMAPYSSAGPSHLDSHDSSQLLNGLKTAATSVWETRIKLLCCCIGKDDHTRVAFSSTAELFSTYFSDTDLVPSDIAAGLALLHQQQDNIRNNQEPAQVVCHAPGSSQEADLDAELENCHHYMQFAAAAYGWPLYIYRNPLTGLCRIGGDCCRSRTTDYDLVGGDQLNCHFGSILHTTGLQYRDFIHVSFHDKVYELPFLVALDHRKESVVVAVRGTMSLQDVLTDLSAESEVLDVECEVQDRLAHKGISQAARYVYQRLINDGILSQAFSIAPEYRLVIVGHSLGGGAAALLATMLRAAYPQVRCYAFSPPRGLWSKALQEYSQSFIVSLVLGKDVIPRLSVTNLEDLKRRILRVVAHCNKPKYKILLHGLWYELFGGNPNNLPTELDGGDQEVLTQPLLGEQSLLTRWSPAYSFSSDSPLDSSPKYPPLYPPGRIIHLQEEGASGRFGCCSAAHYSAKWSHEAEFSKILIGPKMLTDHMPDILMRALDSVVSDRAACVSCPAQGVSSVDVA
Arr AP2 block – inhibitors of beta-arrestin/AP2 binding, primary screen, biochemical, GPCR trafficking, flow cytometry; FITC-arrestin peptide / GST-AP2 beads; AP2 beta2 appendage carries R879A mutation; inhibition, % at 10 µM; hit rate 0.31% among 340,000; AID 504490, 2011;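 active means inhibition above a set limit, near 3 SD of compounds lacking own fluorescence, cut at about 54% in these data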;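 further: plate controls were DMSO wells for no effect and 5 µM unlabelled arrestin peptide for full effect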
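System: GST-tagged AP2 beta2-adaptin appendage (R879A) on 4 µm glutathione beads / Reagent: FITC-arrestin peptide, 50 nM / Detection: HyperCyt-sampled flow cytometry, FL1 channel, ex 488/em 535 nm / Timing: 12 min plus 1 h, RT / Buffer or medium: PBS plus Tween 20 (0.05%) and BSA (0.1%)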
HTR5A inv ctr – HTR5A inverse agonists in luminescence cell assay, primary screen, counter-screen for OPRM1-OPRD1 heterodimer inverse agonist project, full-deck HTS; HTR5A cell line, inverse agonism; inhibition, % at 9.3 µM; hit rate 0.083% among 340,000; in the data active means inhibition mostly above about 23%, no sharp cut-off; inactive means mostly below about 18%;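 further: 0% = cells with DMSO and 100% = no-cell wells with DMSO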
MOR-DOR inv ag – inverse agonists of MOR-DOR heterodimerization, primary screen, cell-based, luminescence; cell-based MOR-DOR heterodimer luminescence, inverse agonism; Mu-type opioid receptor (Homo sapiens) + Delta-type opioid receptor (Homo sapiens), …; AID 504357, 2011; inhibition, % at 9.3 µM; hit rate 0.21% among 340,000; in the data active means inhibition above about 22%, passing the limit was not always enough;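 further: 0% = cells with DMSO and 100% = wells without cells with DMSO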
OPRM1-OPRD1 ag – agonists of OPRM1-OPRD1 heterodimerization, primary screen, cell-based, luminescence; Mu-type opioid receptor (Homo sapiens) + Delta-type opioid receptor (Homo sapiens), …; cells; activation, % at 9.3 µM; hit rate 0.3% among 340,000; in the data active means activation above about 18%;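 further: 0% = vehicle-treated cells and 100% = reference agonist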
* = called active by the depositor; . = not tested or not shown. The list is not random: actives were taken first. Their share in the collection is about 1.4%.

SMILES	HTR5A ag ctr	DAGLB inh	Arr AP2 block	HTR5A inv ctr	MOR-DOR inv ag	OPRM1-OPRD1 ag
COc1cccc(/C=C/c2nc(C#N)c(NCC(C)C)o2)c1	12*	-5	19	-46	-9	2
Cc1ccc(NC(=O)COc2cccc(C)c2C)cc1S(=O)(=O)N1CCCCCC1	11*	-7	-3	-30	-8	2
Cc1ccc(N(C)S(=O)(=O)c2cccc(C(=O)OCC(=O)N(C)Cc3ccccc3)c2)cc1	.	-4	.	.	.	.
N=c1c2ccccc2nc2n1CCCCC2	.	-4	.	.	.	.
Cc1ncc([N+](=O)[O-])n1CC(=O)Nc1ccccc1Cl	.	1	.	.	.	.
COCCCN1C(=O)C(CC(=O)NCC2CCCCC2)CC(C(=O)N2CCOCC2)=C1C (stereo unspecified)	.	3	.	.	.	.
CCOc1[nH]n(-c2ccccc2)c(=O)c1C=Nc1ccccc1	13*	-3	-1	7	-3	0
COc1cc(-c2nc3cnccn3c2Nc2ccc3c(c2)OCCO3)ccc1O	10	0	25	-26	5	-1
Cc1cc(-c2ccccc2)nc(N/N=C/c2cccnc2)n1	11*	0	11	-27	0	0
CC(=O)c1ccc(S(=O)(=O)N2CCN(c3ccnc4cc(Cl)ccc34)CC2)cc1	.	0	.	.	.	.
CC1CCN(S(=O)(=O)c2cc(C(=O)N3CCN(c4ccccc4)CC3)ccc2Br)CC1	.	-2	.	.	.	.
CC1CCCC(C)N1C(=O)COC(=O)CNS(=O)(=O)c1ccc2ccccc2c1 (stereo unspecified)	.	1	.	.	.	.
COC(=O)c1cc(S(=O)(=O)N2CCC(C)CC2)ccc1F	9.7*	0	10	5	3	0
CCOC(=O)C1=C(COC(=O)C2CC(=O)N(c3ccccc3CC)C2)NC(=O)NC1C (stereo unspecified)	.	1	.	.	.	.
COc1cccc(C(C#N)NCCCNC(C#N)c2cccc(OC)c2OC)c1OC (stereo unspecified)	-4	2	13	16	9	-2
O=S(=O)(c1ccc(Cl)cc1)N(CCCN1CCOCC1)Cc1cccs1	11*	1	14	6	13	-3
Cc1cccc(NC(=S)N2CCOCC2)c1C	11*	1	-9	-31	-5	1
O=C(NCCc1cccc(C(F)(F)F)c1)C1CCC(=O)N(CCc2cccc(F)c2)C1 (stereo unspecified)	3	1	-1	14	6	-1
CS(=O)(=O)c1ncc(Cl)c(C(=O)Nc2ccc(N3CCOCC3)cc2)n1	-4	3	3	23	18	-3
COc1ccc(NC(C)=O)cc1S(=O)(=O)NCc1ccc2c(c1)OCO2	.	-1	.	.	.	.
CCOC(=O)CNc1nc(Cl)nc(Nc2ccc(C)cc2)n1	14*	2	9	6	-18	3
O=C(c1cc(-c2ccncc2)nc2ccc(Cl)cc12)N1CCN(Cc2ccc3c(c2)OCO3)CC1	-3	1	-10	-3	5	-1
Cc1ccc(SCCNC(=S)Nc2cc(C)ccc2C)cc1	3	-6	0	-31	0	0
O=C(NCc1ccccc1Cl)c1ccc(S(=O)(=O)N2CCCC2)cc1	11*	-3	-5	4	20	-5
Cc1cccc(NC(=O)CN2CCOCC2)c1C	9.8*	-1	12	-36	-2	0
SMILES	HTR5A ag ctr	DAGLB inh	Arr AP2 block	HTR5A inv ctr	MOR-DOR inv ag	OPRM1-OPRD1 ag
CC1=CC(=O)Nc2ncccc2O1	.	-5	.	.	.	.
COc1cccc(/C(O)=C2/C(=O)C(=O)N(CCN(C)C)C2c2ccc(Br)cc2)c1 (stereo unspecified)	10*	0	-2	-28	16	-3
COc1ccc(C(=O)SC2=NCCS2)cc1	12*	0	3	-13	-12	2
CCCCCCC[C@@H](C/C=C/CCC(=O)N(C)C/C(=C/Cl)C/C(=C\C(=O)N1C[C@H](O)CC1=O)OC)OC	4	-1	-6	-13	0	0
Cc1cc(C)n(-c2nc(Nc3ccccc3)nc(-n3nc(C)cc3C)n2)n1	-1	-1	5	6	23	-5
C[C@H]1CN(CCc2ccccc2)C(=O)[C@@H]1CC(=O)Nc1ccc(Br)cc1	.	-5	.	.	.	.
Cc1ccc(-c2cc(C(=O)Nc3cccnc3)c3ccccc3n2)s1	10*	-2	8	-33	-41	8
O=C(C[C@H]1C[C@@H]2c3cc(NC(=O)c4cccnc4)ccc3O[C@@H]2[C@H](CO)O1)NCc1ccncc1	.	0	.	.	.	.
CCN(Cc1ccccc1)c1ccccc1	1	-3	37	-5	5	-1
CN(C)C(=O)CN1c2cccc3cccc(c23)S1(=O)=O	7	5	-5	-25	8	-2
CCCSC1=C(C#N)C(c2ccc(OC)cc2)C2=C(CC(C)(C)CC2=O)N1 (stereo unspecified)	11*	-2	20	-40	3	-1
COc1cc(NC(=O)COc2ccccc2Cl)ccc1NC(=O)c1cccs1	8	-4	9	-18	-33	4
CCOC(=O)C1=C(O)/C(=C/c2ccc(CNC(=O)C(=O)Nc3ccc(C)cc3)o2)N=C1C	14*	7	1	-6	-2	0
COc1ccc(C(=O)N/N=C\c2ccc(OC)c(COc3ccccc3Br)c2)c(OC)c1	10*	-5	-7	-20	-21	3
COc1cccc(C(=O)Nc2ccc3c(c2)n(C)c(=O)n3C)c1	-4	1	3	14	21	-4
COc1ccccc1NS(=O)(=O)c1cccc(-n2c(O)c(C=Nc3ccccc3C(=O)O)c3ccccc3c2=O)c1	14*	18	-5	34	-7	1
CCS(=O)(=O)N1CCC(C(=O)O)CC1	3	-2	2	-8	5	-1
CSc1ccc(/C=C/C(=O)OCC(=O)c2ccc[nH]2)cc1	13*	-5	-1	13	-5	1
CCCCCCSc1ccc(-c2nc3ccc(C)cn3c2NCc2ccccc2)cc1OC	0	-6	32	-3	6	-1
Cc1ccc(S(=O)(=O)NCc2ccc(C(=O)N3CCN(c4ccc([N+](=O)[O-])cc4)CC3)cc2)cc1	11*	4	-5	0	-20	4
CC(C)(C)c1ccc(C(=O)c2c[nH]c(C(=O)NCCc3ccccn3)c2)cc1	9.4*	-4	-19	-26	8	-2
OCCN=C1CCCc2c1[nH]c1ccc(Cl)cc21	13*	-6	-17	-7	-15	3
O=C(Nc1c2c(nn1-c1ccccc1)CS(=O)(=O)C2)c1cc2ccccc2o1	-2	-2	22	-5	15	-3
